Source: ChEMBL document CHEMBL3124863, “Structural modifications of neuroprotective anti-Parkinsonian (-)-N6-(2-(4-(biphenyl-4-yl)piperazin-1-yl)-ethyl)-N6-propyl-4,5,6,7-tetrahydrobenzo[d]thiazole-2,6-diamine (D-264): an effort toward the improvement of in vivo efficacy of the parent molecule” (J Med Chem, 2014)
Activity calls are given as the source filed them. The calls are words filed in the database; no cut-off is given here.

Columns and labels:
Rattus norvegicus [1] = organism: Rattus norvegicus; assay: Selectivity ratio of Ki for rat dopamine D2L receptor to Ki for rat dopamine D3 receptor
Summary of the method: (§1)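 Inhibition of [3H]spiroperidol (16.2 Ci/mmol) binding to rat D2 or D3 receptors expressed in HEK-293 cells. Buffer contains 0.9% NaCl; "high [radioligand]" protocol. IC50 converted to Ki by Cheng–Prusoff. Means ± SEM of 3–6 experiments, each in triplicate.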

D(2) dopamine receptor [2] = target: D(2) dopamine receptor (Rattus norvegicus, UniProt P61169); assay: Displacement of [3H]spiroperidol from rat dopamine D2L receptor expressed in HEK293 cells; format: cell-based; summary of the method: as §1
D(2) dopamine receptor (Rattus norvegicus, UniProt P61169), sequence (P61169 whole entry): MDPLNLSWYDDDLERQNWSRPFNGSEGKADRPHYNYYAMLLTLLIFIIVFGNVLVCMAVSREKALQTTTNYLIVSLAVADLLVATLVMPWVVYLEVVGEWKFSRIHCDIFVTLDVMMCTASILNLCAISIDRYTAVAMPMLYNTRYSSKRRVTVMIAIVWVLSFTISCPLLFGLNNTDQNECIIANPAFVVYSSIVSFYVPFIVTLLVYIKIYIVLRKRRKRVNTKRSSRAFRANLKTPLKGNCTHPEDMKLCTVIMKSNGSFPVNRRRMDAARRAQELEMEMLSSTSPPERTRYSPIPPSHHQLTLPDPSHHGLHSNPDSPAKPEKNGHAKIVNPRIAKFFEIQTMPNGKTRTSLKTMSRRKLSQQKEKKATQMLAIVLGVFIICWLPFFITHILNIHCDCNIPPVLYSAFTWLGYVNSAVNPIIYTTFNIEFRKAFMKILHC

D(3) dopamine receptor [3] = target: D(3) dopamine receptor (Rattus norvegicus, UniProt P19020); assay: Displacement of [3H]spiroperidol from rat dopamine D3 receptor expressed in HEK293 cells; format: cell-based; summary of the method: as §1
D(3) dopamine receptor (Rattus norvegicus, UniProt P19020), sequence (P19020 whole entry): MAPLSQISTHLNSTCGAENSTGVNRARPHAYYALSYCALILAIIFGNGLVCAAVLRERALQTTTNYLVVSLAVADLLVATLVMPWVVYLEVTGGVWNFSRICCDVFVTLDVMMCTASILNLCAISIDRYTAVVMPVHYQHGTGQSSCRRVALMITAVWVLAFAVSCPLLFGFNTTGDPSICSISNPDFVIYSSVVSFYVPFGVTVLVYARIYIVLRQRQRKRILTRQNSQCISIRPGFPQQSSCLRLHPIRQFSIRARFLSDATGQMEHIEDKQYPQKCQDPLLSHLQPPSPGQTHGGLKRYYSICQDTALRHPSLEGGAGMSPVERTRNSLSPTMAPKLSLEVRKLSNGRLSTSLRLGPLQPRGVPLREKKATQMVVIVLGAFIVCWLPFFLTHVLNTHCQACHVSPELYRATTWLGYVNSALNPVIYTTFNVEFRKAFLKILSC

MN9D [4] = assay: Neuroprotective activity in mouse MN9D cells assessed as protection against MPP+-induced toxicity pretreated for 1 hr followed by MPP+-challenge measured after 24 hrs by MTT assay; format: functional, cell-based
Summary of the method: (§2)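 MN9D mouse dopaminergic hybridoma cells seeded at 1 × 10^4 per well on poly-L-lysine and equilibrated 40 h. Pretreated 1 h with compound (0.001–20 μM), then cotreated with 100 μM MPP+ for 24 h at 37 °C. Viability by MTT (0.5 mg/mL final, 3 h), formazan in DMSO/methanol, A570–A690. Means ± SD of three experiments in 4–6 replicates; ANOVA with Tukey's test.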

Rattus norvegicus [5] = assay: Antiparkinsonian activity in 6-OHDA-lesioned Sprague-Dawley rat assessed as stimulation of rotational activity measured as time required to reach peak effect at 9.28 mg/kg, ip; format: functional; conditions: route intraperitoneal
Summary of the method: (§3)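 Male Sprague–Dawley rats (290–320 g) with a left medial forebrain bundle 6-OHDA lesion, confirmed by apomorphine challenge. Drug given i.p. in water/saline; vehicle controls. Contralateral (clockwise) rotations counted in a rotometry harness chamber in 30-min bins over up to 12 h. Doses 5 or 10 μmol/kg. Mean ± SEM of 3–4 rats; ANOVA with Dunnett's test.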

Rattus norvegicus [6] = assay: Antiparkinsonian activity in 6-OHDA-lesioned Sprague-Dawley rat assessed as stimulation of rotational activity at 4.64 mg/kg, ip measured for 7 hrs; format: functional, organism-based; set-up: dose 4.64 mg/kg; summary of the method: as §3
Rattus norvegicus [7] = assay: Antiparkinsonian activity in 6-OHDA-lesioned Sprague-Dawley rat assessed as stimulation of rotational activity at 9.28 mg/kg, ip measured for 10 hrs; format: functional, organism-based; set-up: dose 9.28 mg/kg; summary of the method: as §3
Rattus norvegicus [8] = assay: Antiparkinsonian activity in 6-OHDA-lesioned ip dosed Sprague-Dawley rat assessed as stimulation of rotational activity measured up to 12 hrs; format: functional, organism-based; summary of the method: as §3
Rattus norvegicus [9] = assay: Antiparkinsonian activity in Sprague-Dawley rat assessed as reversal of reserpine-induced akinesia at 5 umol/kg, ip administered in deionized water measured up to 400 mins; format: functional, organism-based
Summary of the method: (§4)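 Male Sprague–Dawley rats (220–225 g) given reserpine 5 mg/kg s.c. 18 h before test drug. After 1 h acclimatization, drug given at 5 μmol/kg (i.p., or s.c. for ropinirole). Horizontal activity counted by infrared beam breaks for 6 h in 30-min intervals, compared with reserpine controls. n = 4; ANOVA with Dunnett's test.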

[10] = test system: Radical scavenging activity; assay: Antioxidant activity assessed as inhibition of DPPH free radical scavenging activity; format: functional
Summary of the method: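 Compounds in methanol (20–250 μM solutions) mixed 1:1 with 200 μM methanolic DPPH. Shaken 25 min at 30 °C, absorbance read at 517 nm. Methanol-only wells used for background; ascorbic acid as standard. % scavenging = (control A − sample A)/control A × 100.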

Homo sapiens = organism: Homo sapiens; assay: Selectivity ratio of EC50 for human dopamine D2 receptor to EC50 for human dopamine D3 receptor
D(3) dopamine receptor [11] = target: D(3) dopamine receptor (Homo sapiens, UniProt P35462); assay: Agonist activity at human dopamine D3 receptor expressed in CHO cells assessed as stimulation of [35S]GTPgammaS binding; format: functional, cell-based
D(3) dopamine receptor (Homo sapiens, UniProt P35462), sequence (P35462 whole entry): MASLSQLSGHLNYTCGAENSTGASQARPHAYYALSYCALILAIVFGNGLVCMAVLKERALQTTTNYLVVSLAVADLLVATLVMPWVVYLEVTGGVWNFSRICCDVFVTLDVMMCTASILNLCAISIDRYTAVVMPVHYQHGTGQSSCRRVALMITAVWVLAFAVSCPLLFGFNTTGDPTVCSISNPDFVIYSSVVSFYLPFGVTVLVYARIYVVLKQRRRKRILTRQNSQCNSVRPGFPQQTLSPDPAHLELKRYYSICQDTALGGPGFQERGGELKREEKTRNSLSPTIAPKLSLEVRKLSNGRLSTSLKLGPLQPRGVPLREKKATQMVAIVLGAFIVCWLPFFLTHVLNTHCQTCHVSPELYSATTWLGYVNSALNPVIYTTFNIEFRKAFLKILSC

D(2) dopamine receptor [12] = target: T1, D(2) dopamine receptor (Homo sapiens, UniProt P14416); assay: Agonist activity at human dopamine D2 receptor expressed in CHO cells assessed as stimulation of [35S]GTPgammaS binding relative to dopamine; format: functional, cell-based
T1 sequence (P14416 whole entry): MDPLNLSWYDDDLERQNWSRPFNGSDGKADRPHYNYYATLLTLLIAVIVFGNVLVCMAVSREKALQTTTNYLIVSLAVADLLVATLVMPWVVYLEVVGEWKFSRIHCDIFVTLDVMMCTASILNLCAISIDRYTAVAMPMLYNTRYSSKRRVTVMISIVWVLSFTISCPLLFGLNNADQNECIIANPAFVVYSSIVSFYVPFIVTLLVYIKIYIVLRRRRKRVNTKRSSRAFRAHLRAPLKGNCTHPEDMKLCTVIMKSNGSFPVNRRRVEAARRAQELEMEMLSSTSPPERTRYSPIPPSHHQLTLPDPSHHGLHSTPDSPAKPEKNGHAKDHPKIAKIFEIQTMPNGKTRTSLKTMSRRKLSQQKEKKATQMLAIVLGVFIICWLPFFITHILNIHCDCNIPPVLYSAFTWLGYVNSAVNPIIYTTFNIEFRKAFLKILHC
Summary of the method: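 [35S]GTPγS (1250 Ci/mmol) binding stimulated in CHO cells expressing human D2. EC50 is the concentration giving half-maximal stimulation. […] Means ± SEM of 3–6 experiments, each in triplicate.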

D(2) dopamine receptor [13] = target: T1, D(2) dopamine receptor; assay: Agonist activity at human dopamine D2 receptor expressed in CHO cells assessed as stimulation of [35S]GTPgammaS binding; format: functional, cell-based
Summary of the method: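 [35S]GTPγS (1250 Ci/mmol) binding stimulated in CHO cells expressing human D2. EC50 is the concentration giving half-maximal stimulation. Means ± SEM of 3–6 experiments, each in triplicate.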

Rattus norvegicus [14] = assay: Antiparkinsonian activity in 6-OHDA-lesioned Sprague-Dawley rat assessed as stimulation of rotational activity at 10 umol/kg measured up to 12 hrs; format: functional, organism-based; summary of the method: as §3
Rattus norvegicus [15] = assay: Antiparkinsonian activity in Sprague-Dawley rat assessed as reversal of reserpine-induced akinesia at 5 umol/kg, sc administered in deionized water measured up to 400 mins; format: functional, organism-based; summary of the method: as §4
MN9D [16] = assay: Neuroprotective activity in mouse MN9D cells assessed as protection against MPP+-induced toxicity at 0.001 to 20 uM pretreated for 1 hr followed by MPP+-challenge measured after 24 hrs by MTT assay; format: functional, cell-based; summary of the method: as §2
Rattus norvegicus [17] = assay: Antiparkinsonian activity in 6-OHDA-lesioned Sprague-Dawley rat assessed as stimulation of rotational activity measured as time required to reach peak effect at 6.56 mg/kg, ip; format: functional; conditions: route intraperitoneal; summary of the method: as §3
Rattus norvegicus [18] = assay: Antiparkinsonian activity in 6-OHDA-lesioned Sprague-Dawley rat assessed as stimulation of rotational activity at 3.28 mg/kg, ip measured for 7 hrs; format: functional, organism-based; set-up: dose 3.28 mg/kg; summary of the method: as §3
Rattus norvegicus [19] = assay: Antiparkinsonian activity in 6-OHDA-lesioned Sprague-Dawley rat assessed as stimulation of rotational activity at 6.56 mg/kg, ip measured for 10 hrs; format: functional, organism-based; set-up: dose 6.56 mg/kg; summary of the method: as §3
D(2) dopamine receptor [20] = target: T1, D(2) dopamine receptor; assay: Agonist activity at human dopamine D2 receptor expressed in CHO cells assessed as stimulation of [35S]GTPgammaS binding
D(2) dopamine receptor [21] = target: T1, D(2) dopamine receptor; assay: Agonist activity at human dopamine D2 receptor expressed in CHO cells assessed as stimulation of [35S]GTPgammaS binding relative to dopamine
Rattus norvegicus [22] = assay: Antiparkinsonian activity in 6-OHDA-lesioned Sprague-Dawley rat assessed as stimulation of rotational activity at 2.5 umol/kg measured for 5 hrs in presence of haloperidol; format: functional, organism-based
Rattus norvegicus [23] = assay: Antiparkinsonian activity in Sprague-Dawley rat assessed as reversal of reserpine-induced akinesia at 5 umol/kg, ip administered in 10% beta-hydroxy cyclodextrin solution measured up to 400 mins; format: functional, organism-based; summary of the method: as §4

Ratio Ki (Rattus norvegicus [1])	Ki (D(2) dopamine receptor [2]) [nM]	Ki (D(3) dopamine receptor [3]) [nM]	Structure (SMILES)	inhibition [10]	other results
213	369	1.73	CCCN(CCN1CCN(c2ccc(-c3cccc(O)c3)cc2)CC1)[C@H]1CCc2nc(N)sc2C1	Dose-dependent effect	Activity (MN9D [4]): Dose-dependent effect; Time (Rattus norvegicus [5]): 7.5 h; Activity (Rattus norvegicus [6]): Active; Activity (Rattus norvegicus [7]): Active; Activity (Rattus norvegicus [8]): Dose-dependent effect; Activity (Rattus norvegicus [9]): Active; Ratio EC50 (Homo sapiens): 159; EC50 (D(3) dopamine receptor [11]): 0.1 nM; Emax (D(2) dopamine receptor [12]): 116%; EC50 (D(2) dopamine receptor [13]): 15.9 nM
220	464	2.11	CCCN(CCN1CCN(c2ccc(-c3cccc(OC)c3)cc2)CC1)C1CCc2nc(N)sc2C1 (racemic)	–	–
147	343	2.33	CCCN(CCN1CCN(c2ccc(-c3cccc(OC)c3)cc2)CC1)[C@H]1CCc2nc(N)sc2C1	Dose-dependent effect	Activity (MN9D [16]): inactive; Time (Rattus norvegicus [17]): 7.5 h; Activity (Rattus norvegicus [18]): Active; Activity (Rattus norvegicus [19]): Active; Activity (Rattus norvegicus [8]): Dose-dependent effect; Activity (Rattus norvegicus [9]): Active; Ratio EC50 (Homo sapiens): 10.8; EC50 (D(3) dopamine receptor [11]): 3.42 nM; EC50 (D(2) dopamine receptor [20]): 36.8 nM; Emax (D(2) dopamine receptor [21]): 105%
289	347	1.2	CCCN(CCN1CCN(c2ccc(-c3cccc(O)c3)cc2)CC1)C1CCc2nc(N)sc2C1 (racemic)	–	–
76	1510	19.7	CCCN(CCN1CCN(c2ccc(-c3cccc(O)c3)cc2)CC1)[C@@H]1CCc2nc(N)sc2C1	–	–
115	208	1.8	CCCN(CCN1CCN(c2ccc(-c3ccccc3O)cc2)CC1)C1CCc2nc(N)sc2C1 (racemic)	–	–
174	1670	9.58	CCCN(CCN1CCN(C(=O)c2ccc(-c3ccccc3)cc2)CC1)C1CCc2nc(N)sc2C1 (racemic)	–	–
30	70.6	2.35	CCCN(CCN1CCN(c2ccc(-c3ccccc3)cc2O)CC1)C1CCc2nc(N)sc2C1 (racemic)	–	–

The remaining lines, values behind:

Structure (SMILES)	Ratio Ki (Rattus norvegicus [1])	Ki (D(2) dopamine receptor [2]) [nM]	Ki (D(3) dopamine receptor [3]) [nM]	inhibition [10]	other results
CCCN(CCN1CCN(c2ccc(-c3cccc(O)c3)cc2)CC1)C1CCc2nc(N)ncc2C1 (racemic)	196	13100	67	–	–
CCCN(CCN1CCN(c2ccc(-c3ccccc3)cc2)CC1)C1CCc2nc(N)ncc2C1 (racemic)	201	735	3.65	–	–
CCCN(CCCCN1CCN(c2ccc(-c3cccc(O)c3)cc2)CC1)C1CCc2nc(N)sc2C1 (racemic)	60	567	9.43	–	–
CCCN(CCC)CCc1cccc2c1CC(=O)N2	–	–	–	Dose-dependent effect	Activity (Rattus norvegicus [14]): Active; Activity (Rattus norvegicus [15]): Active
CCCN(CCN1CCN(c2ccc(-c3ccc(OC)cc3)cc2)CC1)C1CCc2nc(N)sc2C1 (racemic)	151	213	1.41	–	–
O=C1O[C@H]([C@@H](O)CO)C(O)=C1O	–	–	–	Dose-dependent effect	–
CCCN(CCN1CCN(c2ccc(-c3cccc(O)c3)cc2)CC1)[C@H]1CCc2c(O)cccc2C1	36	27.8	0.77	Dose-dependent effect	–
CCCN(CCN1CCN(c2ccc(-c3ccc(O)cc3)cc2)CC1)C1CCc2nc(N)sc2C1 (racemic)	196	230	1.17	–	–
CCCN(CCN1CCN(c2ccc(-c3ccccc3OC)cc2)CC1)C1CCc2nc(N)sc2C1 (racemic)	78	274	3.57	–	–
CCCN(CCN1CCN(c2ccc(-c3ccccc3)cc2)CC1)[C@H]1CCc2nc(N)sc2C1	–	–	–	Dose-dependent effect	Activity (MN9D [4]): Dose-dependent effect; Activity (Rattus norvegicus [22]): inactive; Activity (Rattus norvegicus [23]): Active; Activity (Rattus norvegicus [9]): inactive
